Laboratory results taken from PMC6559718 (Journal of biomolecular screening, 2016).

Experiments:
[1] = target: T1, human ANT2 (Homo sapiens, UniProt P05141); test: ADP/ATP exchange with isolated yeast mitochondria expressing hANT2; assay type: biochemical; conditions: for ADP/ATP exchange activity / ADP uptake: 10 μM, isolated yeast mitochondria, hANT2 (Fig. 2B left)
T1 sequence (P05141 1-298): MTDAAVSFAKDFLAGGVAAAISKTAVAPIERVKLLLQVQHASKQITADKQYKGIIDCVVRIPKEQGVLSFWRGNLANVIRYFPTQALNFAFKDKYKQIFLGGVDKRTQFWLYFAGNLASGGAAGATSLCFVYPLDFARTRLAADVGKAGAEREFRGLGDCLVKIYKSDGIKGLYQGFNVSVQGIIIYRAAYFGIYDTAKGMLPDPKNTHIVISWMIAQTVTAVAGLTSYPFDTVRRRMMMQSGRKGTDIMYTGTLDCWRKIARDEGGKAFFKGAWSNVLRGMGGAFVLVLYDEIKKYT

[2] = system: four hANT yeast strains
[3] = system: four hANT yeast strains; test: Yeast growth assay in YPEG medium, the four hANT yeast strains; assay type: cell-based, Saccharomyces cerevisiae; conditions: hANT1, -2, -3 or -4 yeast strains, BKA final 50 μM
[4] = target: T2, human ANT1 (Homo sapiens, UniProt P12235); test: ADP/ATP exchange with Lactococcus lactis expressing hANT1; assay type: biochemical
T2 sequence (P12235 1-298): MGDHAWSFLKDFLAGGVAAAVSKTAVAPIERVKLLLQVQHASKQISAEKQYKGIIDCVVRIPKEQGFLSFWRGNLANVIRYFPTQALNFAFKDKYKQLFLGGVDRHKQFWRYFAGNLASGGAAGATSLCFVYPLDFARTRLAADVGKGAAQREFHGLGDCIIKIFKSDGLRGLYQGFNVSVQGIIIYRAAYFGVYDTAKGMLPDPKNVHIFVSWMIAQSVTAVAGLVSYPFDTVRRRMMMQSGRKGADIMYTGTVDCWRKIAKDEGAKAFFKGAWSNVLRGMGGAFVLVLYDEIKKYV

[5] = target: T3, human ANT3 (Homo sapiens, UniProt P12236); test: ADP/ATP exchange with Lactococcus lactis expressing hANT3; assay type: biochemical
T3 sequence (P12236 1-298): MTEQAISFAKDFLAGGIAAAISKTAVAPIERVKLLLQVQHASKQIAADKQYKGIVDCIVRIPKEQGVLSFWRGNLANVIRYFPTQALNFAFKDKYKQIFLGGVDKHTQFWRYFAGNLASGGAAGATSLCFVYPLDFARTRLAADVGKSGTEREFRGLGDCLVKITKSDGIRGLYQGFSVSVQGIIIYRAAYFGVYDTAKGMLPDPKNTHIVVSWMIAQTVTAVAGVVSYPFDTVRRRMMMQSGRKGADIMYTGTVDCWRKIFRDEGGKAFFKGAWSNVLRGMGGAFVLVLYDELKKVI

[6] = system: MiaPaCa-2 cells; test: Oxygen consumption rate in MiaPaCa-2 cells; assay type: cell-based, human; conditions: after ADP addition, leelamine 50 pM as printed
Procedure, shortened: (§1)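 Cells were kept in RPMI1640 with 10% FBS, plated at 20,000/well, and incubated overnight at 37 °C in 5% CO2. Before the assay, medium was replaced with MAS buffer (mannitol/sucrose/KH2PO4/MgCl2/HEPES/EGTA, 0.2% fatty-acid-free BSA, pH 7.4) plus 10 mM pyruvate and […]. Sequential injections were atpenin A5, 3.5 mM ADP, plasma membrane permeabilizer, then test compound or cATR control. OCR was read on an extracellular flux analyzer.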

[7] = system: HCT116 cells; test: Oxygen consumption rate in HCT116 cells; assay type: cell-based, human; conditions: after ADP addition, leelamine 50 pM as printed
Procedure, shortened: as §1

[8] = target: T1, human ANT2; test: ADP/ATP exchange with Lactococcus lactis expressing hANT2; assay type: biochemical
[9] = system: human ANT isoforms; test: ADP/ATP exchange in L. lactis, human ANT isoforms; assay type: biochemical; conditions: single-concentration test of compounds selected from the yeast growth assay
[10] = system: yeast strain expressing hANT3; test: microbe, parasite or virus in culture; assay type: cell-based; conditions: Saccharomyces cerevisiae, read-out: Activity hANT3 IC50
[11] = system: yeast strain expressing hANT1; test: microbe, parasite or virus in culture; assay type: cell-based; conditions: Saccharomyces cerevisiae, read-out: Activity hANT1 IC50
[12] = in vitro; conditions: Saccharomyces cerevisiae
[13] = in vitro; conditions: Saccharomyces cerevisiae; remark: listed apart in the source
[14] = target: T4, human ANT4 (Homo sapiens, UniProt Q9H0C2); test: ADP/ATP exchange with isolated yeast mitochondria expressing hANT4; assay type: biochemical
T4 sequence (Q9H0C2 1-315): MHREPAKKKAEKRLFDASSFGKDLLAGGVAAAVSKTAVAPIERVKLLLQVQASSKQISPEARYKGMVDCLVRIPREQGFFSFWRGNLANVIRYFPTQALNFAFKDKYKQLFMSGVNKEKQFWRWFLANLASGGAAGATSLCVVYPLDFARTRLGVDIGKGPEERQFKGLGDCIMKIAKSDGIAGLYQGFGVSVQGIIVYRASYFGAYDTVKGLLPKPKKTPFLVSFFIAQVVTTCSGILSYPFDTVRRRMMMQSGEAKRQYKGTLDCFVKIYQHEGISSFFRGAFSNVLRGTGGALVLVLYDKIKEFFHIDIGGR

[15] = target: T2, human ANT1; test: ADP/ATP exchange with isolated yeast mitochondria expressing hANT1; assay type: biochemical
[16] = system: yeast strain expressing hANT2; test: microbe, parasite or virus in culture; assay type: cell-based; conditions: Saccharomyces cerevisiae, read-out: Activity hANT2 IC50
[17] = target: T3, human ANT3; test: ADP/ATP exchange with isolated yeast mitochondria expressing hANT3; assay type: biochemical
[18] = in vitro; conditions: Saccharomyces cerevisiae; remark: listed apart in the source
[19] = system: yeast strain expressing hANT4; test: microbe, parasite or virus in culture; assay type: cell-based; conditions: Saccharomyces cerevisiae, read-out: Activity hANT4 IC50
[20] = in vitro; conditions: Saccharomyces cerevisiae; remark: listed apart in the source
[21] = system: human ANT isoforms; test: ADP/ATP exchange in isolated yeast mitochondria, human ANT isoforms; assay type: biochemical
[22] = read-out: L. lactis hANT1 IC50, [3H]ADP uptake, ADP/ATP exchange, mean ± SEM
[23] = read-out: L. lactis hANT3 IC50, [3H]ADP uptake, ADP/ATP exchange, mean ± SEM
[24] = read-out: L. lactis hANT2 IC50, [3H]ADP uptake, ADP/ATP exchange, mean ± SEM

In the case of `C=C1[C@@H]2CC[C@H]3[C@]4(C)C[C@H](O[C@@H]5O[C@H](CO)[C@@H](OS(=O)(=O)O)[C@H](OS(=O)(=O)O)[C@H]5OC(=O)CC(C)C)C[C@@H](C(=O)O)[C@H]4CC[C@]3(C2)[C@H]1O` [ATR, atractyloside], the “ADP/ATP exchange activity / ADP uptake” value [1] is reported as “completely inhibited”.
With `CCCCc1oc2ccccc2c1C(=O)c1cc(I)c(OCCN(CC)CC)c(I)c1` [Amiodarone] the “cytotoxic effect in glucose-containing medium” value [2] was “exhibited cytotoxic effect in certain strains” and the “activity in LOPAC pilot screen” value [3] was “identified as a hit”.
With `CO[C@H](C/C=C\C=C\CC/C=C/C[C@H](C)/C=C/C(=C\C(=O)O)CC(=O)O)/C(C)=C\C=C(/C)C(=O)O` [BKA, bongkrekic acid] the “ADP/ATP exchange activity / ADP uptake” value [1] was “completely inhibited” and the “activity in LOPAC pilot screen” value [3] was “weakly active”.
For `O=C(O)c1ccc2cc(-c3ccc(O)c(C45CC6CC(CC(C6)C4)C5)c3)ccc2c1` [CD437], the “cytotoxic effect in glucose-containing medium” value [2] was “exhibited cytotoxic effect in certain strains”, the IC50 [4, 22] was 54 ± 9 µM and the IC50 [5, 23] was 94 ± 19 µM. For the same compound, the “oxygen consumption rate (OCR)” value [6] was “Neither CD437 nor closantel produced an appreciable level of reduction of OCR”, the “oxygen consumption rate (OCR)” value [7] was “inhibited OCR” and the “selectivity for hANT2 over hANT3” value ([8]; L. lactis assay) was ~ 3 fold. The IC50 [8, 24] was 36 ± 6.3 µM and the “inhibition of [3H]ADP uptake by L. lactis” value (“inhibition of [3H]ADP uptake” for short) [9] was “inhibited”.
Compound `Cc1cc(C(C#N)c2ccc(Cl)cc2)c(Cl)cc1NC(=O)c1cc(I)cc(I)c1O` (centres unmarked) [Closantel] has an IC50 [10] of 6.3 ± 2.3 µM, an IC50 [11] of 4.7 ± 0.8 µM and an IC50 [1] of 92 ± 32 µM. For the same compound, the IC50 [12] was greater than 100 µM, the IC50 [13] was greater than 100 µM and the IC50 [14] was 64 ± 25 µM. For the same compound, the IC50 [4] was 15 ± 2.8 µM, the “selectivity for hANT1 over hANT3” value ([4]; L. lactis assay) was ~ 3 fold and the IC50 [5] was 47 ± 11 µM. For the same compound, the IC50 [15] was 52 ± 15 µM, the IC50 [16] was 6.1 ± 2.4 µM and the IC50 [17] was 100 ± 32 µM. The IC50 [18] was greater than 100 µM, the IC50 [19] was 9.6 ± 8.7 µM and the “oxygen consumption rate (OCR)” value [6] was “Neither CD437 nor closantel produced an appreciable level of reduction of OCR”. The “oxygen consumption rate (OCR)” value [7] was “inhibited OCR”, the IC50 [8] was 24 ± 4.2 µM and the IC50 [20] was greater than 100 µM. The “inhibition of [3H]ADP uptake” value [9] was “inhibited”.
In the case of `N#CC(C#N)=NNc1ccc(OC(F)(F)F)cc1` [FCCP, carbonyl cyanide-4-(trifluoromethoxy) phenylhydrazone], the “[3H]ADP uptake in L. lactis” value ([8]; 10 μM, L. lactis expressing hANT2 (Fig. 2B right)) is reported as “inactive”.
`O=C(Nc1cc(C(F)(F)F)cc(C(F)(F)F)c1)c1cc(Cl)ccc1O` [IMD 0354] gave an IC50 [10] of 0.52 ± 0.08 µM, an IC50 [11] of 0.58 ± 0.1 µM and an IC50 [16] of 0.45 ± 0.1 µM. It also gave an IC50 [19] of 0.85 ± 0.07 µM.
With `CC(C)c1ccc2c(c1)CC[C@H]1[C@](C)(CN)CCC[C@]21C` [Leelamine] the “effect on translocase activity in L. lactis expressing hANT1” value ([4]; Fig. 3C) was “increased translocase activity”, the IC50 [4, 22] was greater than 100 µM and the “effect on translocase activity in L. lactis expressing hANT3” value ([5]; Fig. 3C) was “inhibited the activity”. The IC50 [5, 23] was 47 ± 11 µM, the “oxygen consumption rate (OCR)” value [6] was “decreased OCR” and the “oxygen consumption rate (OCR)” value [7] was “decreased the OCR to a similar extent as cATR”. For the same compound, the “effect on translocase activity in L. lactis expressing hANT2” value ([8]; Fig. 3C) was “increased translocase activity”, the IC50 [8, 24] was greater than 100 µM and the “effect on hANT activity in mitochondrial assays” value ([21]; 100 μM, all isoforms) was “inhibited hANT activity”. For the same compound, the “effect on translocase activity in mitochondria” value ([21]; 10 and 30 μM, hANT4, hANT3 and particularly hANT2 strains) was “increased translocase activity” and the “inhibition of [3H]ADP uptake” value [9] was “inhibited”.
Compound `CN(C)c1ccc(O)c2c1C[C@H]1C[C@H]3[C@H](N(C)C)C(O)=C(C(N)=O)C(=O)[C@@]3(O)C(O)=C1C2=O` [Minocycline] has an IC50 [10] greater than 100 µM, an IC50 [11] greater than 100 µM and an IC50 [12] greater than 100 µM. For the same compound, the IC50 [13] was greater than 100 µM, the IC50 [16] was greater than 100 µM and the IC50 [18] was greater than 100 µM. For the same compound, the IC50 [19] was greater than 100 µM, the IC50 [20] was greater than 100 µM and the “inhibition of exchange activity in the mitochondrial assay” value ([21]; 30 μM, in at least one yeast strain (Suppl. Table S1)) was “strong inhibition”. For the same compound, the “inhibition of [3H]ADP uptake” value [9] was “completely inactive”.
For `C[C@@H]1C[C@H]2CC[C@H](O2)[C@H](C)C(=O)O[C@@H](C)C[C@@H]2CC[C@@H](O2)[C@@H](C)C(=O)O[C@H](C)C[C@H]2CC[C@H](O2)[C@H](C)C(=O)O[C@@H](C)C[C@@H]2CC[C@@H](O2)[C@@H](C)C(=O)O1` [Nonactin], the IC50 [10] was 4.7 ± 1.5 µM, the IC50 [11] was 4.4 ± 1.3 µM and the IC50 [12] was greater than 100 µM. It also gave an IC50 [13] greater than 100 µM, an IC50 [16] of 3.3 ± 1.1 µM and an IC50 [18] greater than 100 µM. For the same compound, the IC50 [19] was 3.3 ± 0.4 µM and the IC50 [20] was greater than 100 µM.
For `CC(C)(C)c1cc(C=C(C#N)C#N)cc(C(C)(C)C)c1O` [Tyrphostin A9], the IC50 [10] was 24 ± 10 µM, the IC50 [11] was 42 ± 20 µM and the IC50 [12] was greater than 100 µM. It also gave an IC50 [13] greater than 100 µM, an IC50 [16] of 35 ± 15 µM and an IC50 [18] greater than 100 µM. For the same compound, the IC50 [19] was 13 ± 4 µM and the IC50 [20] was greater than 100 µM.
In the case of `C=C1[C@@H]2CC[C@H]3[C@]4(C)C[C@H](O[C@@H]5O[C@H](CO)[C@@H](OS(=O)(=O)O)[C@H](OS(=O)(=O)O)[C@H]5OC(=O)CC(C)C)CC(C(=O)O)(C(=O)O)[C@H]4CC[C@]3(C2)[C@H]1O` [cATR, carboxyatractyloside], the “ADP/ATP exchange activity / ADP uptake” value [1] is reported as “completely inhibited”, the IC50 [4, 22] is reported as 0.0024 ± 0.0005 µM and the IC50 [5, 23] is reported as 0.0023 ± 0.0007 µM. The “oxygen consumption rate (OCR)” value [6] was “decreased OCR”, the “oxygen consumption rate (OCR)” value [7] was “decreased OCR” and the IC50 [8, 24] was 0.0017 ± 0.0004 µM.
With `COc1ccc2c(c[n+](C)c3c4cc5c(cc4ccc23)OCO5)c1OC` [chelerythrine] the “ADP/ATP exchange activity / ADP uptake” value [1] was “reduced ADP uptake”.
With `O=C(O)c1nn(Cc2ccc(Cl)cc2Cl)c2ccccc12` [lonidamine] the “ADP/ATP exchange activity / ADP uptake” value [1] was “reduced ADP uptake”.
For antimycin, the “ADP/ATP exchange activity / ADP uptake” value [1] was “reduced ADP uptake”.
